This note sets out measurements from article PMC7261596 (Journal of the American Chemical Society, 2019).

The target of test [1] is T1, ULK4 (Homo sapiens, UniProt Q96C45). Briefly: Mant-ADP FRET nucleotide binding / displacement assay. Particulars: competition with a fixed concentration of Mant-ADP.
The target of test [2] is T1, ULK4. Kind of test: ADP-Biotin labelling assay detected by Western blot. Format: binding. The conditions noted are these: single concentration 25 μM; ratio of Streptavidin signal to His signal. In a few lines:
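ULK4 incubated with the nucleotide analog ADP-Biotin, which biotin-labels the kinase only when bound. Biotinylated protein detected by Western blot. Test compounds, hits confirmed from a Mant-ADP displacement screen and dose response, tested at 25 μM, with competing nucleotides also at 25 μM. Mutant ULK4 forms also assayed for ADP-Biotin binding.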

One may read the Ki as a measure of affinity in units of concentration, obtained from inhibition or displacement.

T1 sequence (Q96C45 4-280 limits assumed): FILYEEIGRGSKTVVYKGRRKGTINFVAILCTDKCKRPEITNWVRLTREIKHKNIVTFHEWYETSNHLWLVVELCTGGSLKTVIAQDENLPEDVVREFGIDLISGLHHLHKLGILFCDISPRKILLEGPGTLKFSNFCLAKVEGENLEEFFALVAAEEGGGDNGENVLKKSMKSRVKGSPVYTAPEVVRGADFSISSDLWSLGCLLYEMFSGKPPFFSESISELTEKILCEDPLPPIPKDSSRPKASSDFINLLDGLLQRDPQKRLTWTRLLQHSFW

In the case of `Nc1ncnc2c1ncn2[C@@H]1O[C@H](COP(=O)(O)OP(=O)(O)OP(=O)(O)O)[C@@H](O)[C@H]1O` [ATP], the Ki on ULK4 [1] (With Mg) is 4.67 µM; at ULK4 [1] (Without Mg) it was 0.306 µM. As for `COc1cc(Nc2ncc(F)c(Nc3ccc4c(n3)N(COP(=O)(O)O)C(=O)C(C)(C)O4)n2)cc(OC)c1OC` [R788], on ULK4 [2], the “inhibition of ADP-Biotin binding to ULK4 (relative potency)” value is “most potent ULK4 binders”. As for `CNC(=O)c1nn(C)c2c1C(C)(C)Cc1cnc(Nc3ccc(N4CCN(C)CC4)cc3)nc1-2` [PHA-848125], at ULK4 [2], the “inhibition of ADP-Biotin binding to ULK4 (relative potency)” value is reported as “most potent ULK4 binders”. With `Nc1ncnc2c1ncn2[C@@H]1O[C@H](COP(=O)(O)OP(=O)(O)O)[C@@H](O)[C@H]1O` [ADP], the Ki at ULK4 [1] (With Mg) was 37 µM; on ULK4 [1] (Without Mg), 6.05 µM.
